The list is not random: actives were taken first. Their share in the collection is about 1.9%.
Rin1-Abl PPI inh: blocks binding of human Rin1 to Abl; P00519+Q13671; TR-FRET Rin1/Abl binding, biochemical; inhibition, % at 7.35 µM; hit rate 0.4% among 360,000; AID 588664; in the data active = inhibition above about 5%, passing the limit was not always enough
NadD inh: inhibitors of Staphylococcus aureus NadD; purified NadD enzyme, colorimetric absorbance read-out; inhibition, % at 20 µM; hit rate 0.78% among 360,000; in the data active = inhibition above about 26%
Rpn11 inh: Rpn11 (human) deubiquitinase inhibition; hit rate 0.59% among 360,000; AID 588493; human 26S proteasome, Ub4-pepOG fluorescence polarization; 20S core pre-blocked with epoxomicin; inhibition, % at 20 µM;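 active = inhibition at 20 µM, scaled to each plate's controls, above about 33%, limit read from the data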
Xi reactivation: X-chromosome reactivation activator. AID 743238. activation, % at 7.58 µM. hit rate 0.055% among 360,000. XiGFP mouse fibroblasts, % GFP-positive cells imaging, 3 d; cells co-treated with 5-aza-dC sensitizer; scaled so ellipticine positive control = 100%;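 active = mean normalized replicate activation at least 10% and every replicate at or above 10%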
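System: XiGFP fibroblasts, SV40-immortalized. Medium: DMEM plus 5-aza-dC sensitizer. Doses: single point. Timing: 3 d treatment, 15 min room-temperature fixation. Control set: ellipticine 6 µM.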
ABHD5-PLIN5 inh: ABHD5-PLIN5 protein interaction inhibition; Q00G26+Q8WTS1; Split G. princeps luciferase complementation, luminescence, 4 h; inhibition, % at 4 µM; hit rate 0.78% among 360,000; AID 602281;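 active = inhibition above the mean inhibition across every tested compound plus 3 SD, cut at about 22% in these data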
NadD conf: confirmation of Staphylococcus aureus NadD inhibitors. shares compounds with NadD inh. purified S. aureus NadD, colorimetric enzyme assay. inhibition, % at 20 µM. hit rate 13% among 2,000; in the data active = inhibition mostly above about 42%, no sharp cut-off; inactive = mostly below about 42%
Each line names hits and unclear results; the compound was inactive in the other large screens (follow-up assays come after a bar, where shown).

COC(=O)c1[nH]c2cc(C)ccc2c1NC(=O)CN1CCN(c2ccccc2OC)CC1	none (no result: Xi reactivation)
C[C@@H]1CCCn2nncc2COCCNC1=O	none (no result: Rin1-Abl PPI inh, NadD inh, Rpn11 inh, ABHD5-PLIN5 inh)
CCc1nnc(NC(=O)c2cc(S(=O)(=O)N3CCN(c4ccccc4)CC3)ccc2Cl)s1	NadD inh 31.1 (no result: Xi reactivation) | NadD conf inactive
Cc1nc(SCc2nc3ccc([N+](=O)[O-])cc3[nH]2)c2oc3ccccc3c2n1	NadD inh 33.3 | NadD conf inactive
N#Cc1c(C(F)(F)F)cc(-c2ccccc2)nc1SCc1nc(N)nc(N2CCOCC2)n1	none (no result: Xi reactivation)
CN(CC(=O)Nc1cccc(Cl)c1)C1=NS(=O)(=O)c2ccccc21	none
C[C@@H]1CN([C@H](C)CO)C(=O)c2cccc(NC(=O)Nc3ccc(C(F)(F)F)cc3)c2O[C@H]1CN(C)S(=O)(=O)c1ccccc1	none (no result: Rin1-Abl PPI inh, NadD inh, Rpn11 inh, ABHD5-PLIN5 inh)
Cc1ccc(NC(=O)CC2Nc3ccccc3NC2=O)cc1Cl (stereo unspecified)	NadD inh 31.4 (no result: Xi reactivation) | NadD conf inactive
COc1ccc(C(=O)c2[nH]c(N)c(C(=O)NCCc3c[nH]c4ccccc34)c2-c2ccc(Br)cc2)cc1	NadD inh 44.0 (no result: Rin1-Abl PPI inh, Rpn11 inh) | NadD conf inactive
CC(C)NC(=O)Nc1ccc2c(c1)CC(=O)N(C)C[C@H](C)[C@@H](CN(C)C(=O)OC(C)(C)C)O2	none (no result: Rin1-Abl PPI inh, NadD inh, Rpn11 inh, ABHD5-PLIN5 inh)
Nc1nc(N)c(C=Nc2ccc(Br)cc2)c(Nc2ccc(Br)cc2)n1	NadD inh 36 | NadD conf inactive
O=C(O)c1cccc(NC(=S)NC(=O)c2ccc(-c3ccc(Cl)cc3)o2)c1	NadD inh 37.5 | NadD conf inactive
CC1Cc2ccccc2N1C(=O)CSc1nc2cc3c(cc2cc1C#N)OCO3 (stereo unspecified)	NadD inh 35.1 (no result: Xi reactivation) | NadD conf inactive
